Compound activity deposited in PubChem BioAssay by several laboratories.
Sampled rows, rich in hits. Any-hit rate of the full collection: about 3.6%.
Hsp70 act = Hsp70 transcriptional activators, primary screen, cell-based, HeLa, Hsp70 promoter luciferase, luminescence, 10 µM; HeLa Hsp70 promoter luciferase reporter; scaled: vehicle 0, proteasome-inhibitor control 100%; activation, % at 10 µM; actives 0.04% (n = 200,000);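 active = activation above the mean across all tested compounds plus 3 SD, cutoff set per campaign, cut at about 5.5% in these data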;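 note: 100% = MG132 at 30 µM as the positive control and 0% = DMSO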
PolyA inhibitor = polyadenylation inhibitors in yeast reporter cells, primary screen, luminescence, S. cerevisiae. S. cerevisiae SKY197-pL101 polyadenylation reporter, beta-gal luminescence; efflux-impaired pdr1/pdr3 knockout yeast; score 100 = 6 SD above DMSO. activity score, % at 12 µM. actives 0.02% (n = 300,000);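 active = lowest replicate activity score at least 50, where 100 means six control SD above control mean; inconclusive = lowest score under 50 but half or more replicates reach 50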;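 note: yeast exposed to compound for 9 h at 30 °C; higher score means more reporter readthrough which indicates perturbed polyadenylation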
PERK inh = block of dimerizer-induced PERK translation repression, primary screen, PERK inhibitor project, CHO PERK-DD cells, SEAP luminescence, HTS | Eukaryotic translation initiation factor 2-alpha kinase 3 (Homo sapiens), Q9NZJ5 | CHO PERK-DD fusion, SEAP luminescence translation reporter | inhibition, % at 5.6 µM | actives 0.17% (n = 220,000) | AID 1416, 2008;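 active = inhibition above the mean inhibition of all tested compounds plus 3 SD, set separately per screening campaign, cut at about 2.9% in these data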;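 note: PERK kinase domain activated by AP20187 dimerizer at 100 nM; 0% = DMSO with dimerizer and 100% = rapamycin at 8.4 µM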
STAT3 act = IL-6 driven STAT3 reporter potentiators, primary screen, U3A cells, luciferase, luminescence, MLSCN library; IL-6 STAT3-luciferase reporter; 100% = signal with IL-6 EC80 alone; actives 0.91% (n = 190,000); activation (% of control), % at 5.6 µM;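 active = activation above the screen-wide mean of compound activation plus 3 SD, cut at about 130% in these data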;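 note: 0% = background luminescence of wells with medium and substrate only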
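Material: STAT3-luciferase reporter U3A cells. Controls: IL-6-treated wells, 100% activation. Read-out: % activation versus median of IL-6-stimulated wells. Probe or stimulus: IL-6 stimulus at 33 ng/mL final. Timing: compound 1 h, then IL-6 6 h at 37 °C. Signal: reporter luminescence signal.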
AHR act = AHR activators, primary screen, cell-based, luminescence, luciferase reporter, human. actives 2.5% (n = 320,000). Aryl hydrocarbon receptor (Homo sapiens), P35869. activation, % at 5 µM. AHR-responsive luciferase reporter cells; in the data active = activation above about 47%;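 note: 0% = vehicle wells and 100% = reference agonist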
Target sequence (P35869 whole entry, looked up): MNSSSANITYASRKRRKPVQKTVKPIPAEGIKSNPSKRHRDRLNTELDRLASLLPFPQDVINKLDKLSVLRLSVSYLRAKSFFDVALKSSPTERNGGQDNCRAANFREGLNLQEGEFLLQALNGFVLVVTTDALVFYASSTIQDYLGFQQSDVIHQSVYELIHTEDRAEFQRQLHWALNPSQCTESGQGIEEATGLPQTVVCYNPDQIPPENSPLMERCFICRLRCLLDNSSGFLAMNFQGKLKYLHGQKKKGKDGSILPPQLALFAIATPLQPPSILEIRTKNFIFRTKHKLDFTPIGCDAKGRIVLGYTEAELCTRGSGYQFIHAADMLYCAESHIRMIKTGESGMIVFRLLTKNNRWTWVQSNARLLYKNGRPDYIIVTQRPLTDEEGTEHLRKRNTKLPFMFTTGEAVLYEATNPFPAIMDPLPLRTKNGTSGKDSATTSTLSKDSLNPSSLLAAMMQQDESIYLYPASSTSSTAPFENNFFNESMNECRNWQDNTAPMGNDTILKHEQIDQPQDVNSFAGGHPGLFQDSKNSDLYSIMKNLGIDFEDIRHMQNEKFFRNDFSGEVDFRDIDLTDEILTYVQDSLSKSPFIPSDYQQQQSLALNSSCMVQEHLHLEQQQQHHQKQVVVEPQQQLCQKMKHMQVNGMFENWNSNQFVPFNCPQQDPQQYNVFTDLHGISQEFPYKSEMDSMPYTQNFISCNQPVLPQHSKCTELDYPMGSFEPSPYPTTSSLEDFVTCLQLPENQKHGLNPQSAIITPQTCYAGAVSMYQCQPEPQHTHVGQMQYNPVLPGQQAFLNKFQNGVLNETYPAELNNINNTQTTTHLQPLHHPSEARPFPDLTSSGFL
HSF1 inhib = HSF1 inhibitors in luciferase reporter cells, primary screen, cell-based, NIH3T3, luminescence; NIH3T3-HGL HSE-luciferase, MG132-induced, luminescence 8 h; stronger effect = lower value; activity change, negative = inhibition, % at 7.5 µM (by protocol); actives 0.77% (n = 300,000);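 active = more than half of replicate wells show activity change below -50%, luminescence cut by over half; inconclusive = some wells, but at most half, below -50%; inactive = no replicate well below -50%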;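 note: luciferase reports HSF-1 transcriptional activity via heat shock element; 0% = median of DMSO wells and -100% = zero luminescence signal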
The depositor's hits bear a star; u = inconclusive; x = no result shown.

SMILES	Hsp70 act	PolyA inhibitor	PERK inh	STAT3 act	AHR act	HSF1 inhib
CCOC(=O)CSc1nc2ccsc2c(=O)n1C1CCN(C(=O)OCC)CC1	-0.5	-17.9	-0.1	91.5	1.6	-7.8
COc1cccc(C(=O)Oc2ccccc2/C=C\C(=O)c2cc3ccccc3o2)c1	-0.1	-3.9	0.6	105.3	x	128.6
CCOC(=O)c1cnn(-c2ncnc3c2cnn3C)c1N	x	-7.0	1.6	x	-2.0	4.4
O=C(Nc1ccccc1-c1ccccc1)c1cccc([N+](=O)[O-])c1	0.0	-21.2	0.6	92.0	56.0*	17.5
COc1ccc(NC(=O)CSc2n[nH]c(-c3ccncc3)n2)cc1Cl	x	x	x	x	4.3	x
COc1ccccc1NC(=O)c1cc([N+](=O)[O-])ccc1NCCN1C(=O)CCC1=O	0.2	5.2	-0.2	102.2	51.1*	11.9
CCOC(=O)C1CCN(c2nc3c(C)cccn3c(=O)c2/C=C(\C#N)S(=O)(=O)c2ccccc2)CC1	x	-11.1	1.8	x	-2.3	4.1
CCc1ccc(N2C(=O)Cc3c2nc(N)c(C#N)c3N)cc1	-0.3	-24.3	0.3	115.4	52.1*	-4.0
COc1cc(C(=O)Nc2ccc(Oc3ncnc4sc(-c5ccccc5)cc34)cc2)cc(OC)c1OC	0.0	-6.5	1.4	87.0	0.2	7.3
COc1cccc(NC(=O)Nc2cccnc2)c1	-0.1	13.9	0.7	97.2	50.2*	0.8
CN1CCN(CCCNC(=O)c2ccc3c(=O)n(CCc4ccccc4)c(=O)[nH]c3c2)CC1	x	21.5	x	x	1.0	0.5
Cc1c(/C=N/NC(=O)c2ccccc2O)c2ccccn2c1C(=O)c1ccc(F)cc1	0.1	-4.6	-1.3	102.9	52.9*	-0.2
Cc1cc(Cl)ccc1OC(C)C(=O)OCC(=O)c1ccc[nH]1 (configuration not stated)	x	x	x	x	-0.3	x
COc1ccc(C2CC(c3cccs3)=NN2C(=O)CSc2nc(=O)n3cc(C)ccc3n2)cc1 (configuration not stated)	x	15.0	x	x	2.3	13.9
O=C(O)c1ccc(N/N=C/c2cn(Cc3ccc(F)cc3)c3ccccc23)cc1	x	-5.7	1.0	x	-6.0	-68.7*
COc1cccc(Nc2nc(-c3sc(C)nc3C)cs2)c1	x	-25.5	x	x	22.5	22.9
Cc1c(NC(=O)Nc2ccc(C(C)(C)C)cc2)c(=O)n(-c2ccccc2)n1C	x	-2.4	x	x	2.9	-1.9
CNC(=O)c1csc(-c2ccc(Cl)cc2)n1	0.1	7.1	0.7	88.8	-4.4	x
COc1ccc(CCn2c(=O)[nH]c3cc(C(=O)NCCc4ccccc4)ccc3c2=O)cc1OC	-0.3	x	3.0*	110.1	x	x
Oc1ccc(-c2nccc(-c3ccccn3)n2)cc1	x	-9.2	x	x	-3.0	14.5
CCOc1ccc(N(CC)C(=O)CCS(=O)(=O)c2cccc3nonc23)cc1	x	-1.3	x	x	-0.3	-3.7
O=C(N/N=C1\C/C(=N\NC(=O)c2ccncc2)c2ccccc21)c1ccncc1	-0.1	-12.3	-0.1	126.6	55.8*	10.4
O=C(Nc1ccc(OC(F)(F)F)cc1)c1cnccn1	x	-3.3	x	x	-1.2	10.4
COc1ccc(-c2nc3cnccn3c2Nc2ccc(C)cc2)cc1	0.0	0.8	-1.0	92.0	65.3*	13.6
CCCC(NC(=O)COc1cc2c(c3oc(=O)cc(C)c13)CCC(C)(C)O2)C(=O)O (configuration not stated)	x	1.3	x	x	0.2	-55.0*
SMILES	Hsp70 act	PolyA inhibitor	PERK inh	STAT3 act	AHR act	HSF1 inhib
CCCc1cc(NC(=O)COC(=O)c2nccnc2N)n(-c2ccccc2)n1	x	x	x	x	1.3	x
CCC(C)NC(=O)c1cc2c(=O)n3cccc(C)c3nc2s1 (configuration not stated)	x	-0.4	x	x	65.1*	-7.3
O=C(CNC(=O)c1ccccc1F)OCc1nc2ccccc2s1	-0.1	7.8	1.4	129.5	14.8	2.1
Cc1cccc(N(C(=O)c2ccco2)C(C(=O)NC2CCCC2)c2cccnc2)c1C (configuration not stated)	x	-7.6	x	x	4.0	-78.9*
O=C(NCc1ccco1)C(c1ccc(F)cc1)N(C(=O)Cc1cccs1)c1cccnc1 (configuration not stated)	-0.3	-20.8	-0.6	113.3	4.4	11.8
CCC(=O)NC(c1ccco1)c1cc(Cl)c2cccnc2c1O (configuration not stated)	-0.2	-34.0	0.7	111.0	6.2	-72.4*
Cc1c(C(=O)NC2=NCCS2)oc2ccccc12	-0.3	-3.2	-0.6	89.6	63.6*	6.1
O=C(Nc1ccccc1)Nc1nnc(Cc2ccccc2F)s1	x	3.3	x	x	6.4	7.2
Cc1cc(=O)oc2c3c(cc(OCC(=O)NCCCn4ccnc4)c12)OC(C)(C)CC3	x	-7.1	x	x	3.7	-2.1
COC(=O)N/N=C/c1cc(Cl)cc(Cl)c1OCc1ccccc1	-0.2	7.2	0.2	103.2	61.8*	-12.4
CCn1c2ccccc2c2cc(NC(=O)COC(=O)c3cc(Cl)c(N)cc3OC)ccc21	x	15.2	0.7	x	72.9*	1.3
O=C(NC(=S)Nc1nc2ccccc2s1)c1ccco1	-0.1	6.3	0.7	145.6*	34.2	28.7
Cc1ccc(S(=O)(=O)N(C)C)cc1NC(=O)C(C)OC(=O)C1CCCCC1 (configuration not stated)	x	x	x	x	-0.6	x
Cc1c(C(=O)O)cccc1-c1ccc(/C=N/Nc2ccc(Br)cc2)o1	-0.1	-16.9	0.9	119.3	134.2*	4.1
COc1cccc(/C=N/NC(=O)c2ccc(COc3ccc(Cl)cc3Cl)o2)c1	0.0	-1.3	-0.1	109.6	53.1*	x
Cc1ccc(C(=O)OCC(=O)c2c[nH]c3ccccc23)cc1	-0.3	-4.9	0.0	133.0*	14.4	4.1
COc1cccc(OC)c1C(=O)Nc1ccc(N2CCN(S(C)(=O)=O)CC2)cc1	-0.3	-3.6	1.6	101.0	-1.9	-8.2
COc1cc(C(c2c(C(=O)O)[nH]c3ccccc23)c2c(C(=O)O)[nH]c3ccccc23)ccc1OCc1ccccc1	x	10.4	x	x	15.7	-5.1
COc1ccccc1NC(=O)c1c(C)oc2c1CCCC2	-0.3	-0.7	0.1	86.8	60.3*	4.6
COc1cccc(/C=N/n2nnnc2N)c1OCC#N	x	6.5	x	x	18.7	2.5
Cc1ccc(C(=O)Nc2cccnc2)cc1S(=O)(=O)N1CCCCCC1	x	17.6	x	x	76.7*	9.4
CCCCn1c(N)c(N(CCOC)C(=O)C2CC(=O)N(c3cccc(SC)c3)C2)c(=O)[nH]c1=O (configuration not stated)	x	-25.2	x	x	-0.8	-4.0
COc1ccccc1/C=C/c1ccc2cccc(O)c2n1	x	-4.8	x	x	75.5*	-5.7
